Results on 13 compounds are retold here after ChEMBL document CHEMBL2434844, “Synthesis, antimicrobial, antioxidant activities of novel 6-aryl-5-cyano thiouracil derivatives” (Eur J Med Chem, 2013).

For orientation: MIC means the smallest concentration in the dilution series that meets the test's criterion for growth inhibition.

For assay [1], the system named is Staphylococcus aureus. The assay can be described thus: Antibacterial activity against Staphylococcus aureus ATCC 12600 after 24 hrs by microdilution technique. The assay is classed as functional. The procedure, abridged:
(§1)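 MIC by agar microdilution on Mueller-Hinton agar per NCCLS 1997. Bacteria subcultured overnight at 37 °C on MHA, Candida on SDA at 35 °C for 24-48 h, each passaged at least twice. Incubated 37 °C in humid chamber, read after 24 h.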
Background: Broth dilution looks for growth in wells or tubes with falling amounts of substance.

In assay [2] the test system is Aspergillus flavus. The assay can be described thus: Antifungal activity against Aspergillus flavus ATCC 11495 after 24 hrs by microdilution technique. The format is functional.
Assay [3] concerns Escherichia coli. Briefly: Antibacterial activity against Escherichia coli ATCC 11775 at 10 mg/disc after 48 hrs by disc-diffusion method. The assay is classed as functional, DSM 30083 = JCM 1649. Put shortly: (§2)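 Disc diffusion per Bauer method under NCCLS conditions on nutrient agar/Mueller-Hinton agar. Compound dissolved in sterile DMSO at 10 mg/mL, filtered 0.2 µm, stored frozen at -15 °C; 10 mg/disc in DMSO applied. DMSO control. Inhibition zone diameter measured in mm after 48 h incubation at 28 °C.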
(In general: A growth-free zone around the sample is the usual read-out of agar diffusion tests.)

Assay [4] concerns Bacillus cereus. The assay can be described thus: Antibacterial activity against Bacillus cereus ATCC 14579 after 24 hrs by microdilution technique. As to conditions: ATCC 14579, 24 h. The assay is classed as functional. Put shortly: as §1
Assay [5] has as its system Escherichia coli. Briefly: Antibacterial activity against Escherichia coli ATCC 11775 after 24 hrs by microdilution technique. The format is functional. As to conditions: DSM 30083 = JCM 1649, 24 h. Put shortly: as §1
Assay [6] relates to Candida albicans. The assay can be described thus: Antifungal activity against Candida albicans ATCC 26555 after 24 hrs by microdilution technique. The assay is classed as functional. Put shortly: as §1
Assay [7] concerns Bacillus cereus. Briefly: Antibacterial activity against Bacillus cereus ATCC 14579 at 10 mg/disc after 48 hrs by disc-diffusion method. The assay is classed as functional. Put shortly: as §2
In assay [8] the test system is Candida albicans. The assay can be described thus: Antifungal activity against Candida albicans ATCC 26555 at 10 mg/disc after 48 hrs by disc-diffusion method. The format is functional. The procedure, abridged:
as §2

The test system of assay [9] is Aspergillus flavus. The assay can be described thus: Antifungal activity against Aspergillus flavus ATCC 11495 at 10 mg/disc after 48 hrs by disc-diffusion method. The format is functional. The procedure, abridged: as §2
Assay [10] has as its system Staphylococcus aureus. Briefly: Antibacterial activity against Staphylococcus aureus ATCC 12600 at 10 mg/disc after 48 hrs by disc-diffusion method. The format is functional. Put shortly: as §2

The structures appear in SMILES notation. Converted amounts (≈) assume the structure as drawn. The source made the active and inactive calls.

On to `COc1cc(-c2[nH]c(=S)n3nc(C)nc3c2C#N)cc(OC)c1OC`, for which the MIC in [1] (ATCC 12600, 24 h) was determined as 128 µg/mL (≈ 358 µM); in assay [2] (ATCC 11495, 24 h) it was 256 µg/mL (≈ 716 µM); in [4], 128 µg/mL (≈ 358 µM); in assay [5], 128 µg/mL (≈ 358 µM); in assay [6] (ATCC 26555, 24 h), 128 µg/mL (≈ 358 µM). In addition, the “diameter of the inhibition zone (DIZ)” value came to 7 mm in assay [3]; 6 mm in assay [7]; 8 mm in assay [8]; 7 mm in assay [9]; 6 mm in assay [10].
As for `N#Cc1c(-c2ccc(F)cc2)[nH]c(=S)n2nnnc12`, the minimal inhibitory concentration (MIC) was found to be 16 µg/mL (≈ 58.8 µM) in assay [1] (ATCC 12600, 24 h); 32 µg/mL (≈ 118 µM) in [4]; 32 µg/mL (≈ 118 µM) in [5]. In addition, the MIC entry in assay [2] and in assay [6] was “inactive” each time. The “diameter of the inhibition zone (DIZ)” value is on record as 13 mm in [3], 15 mm in assay [7] and 15 mm in assay [10]. Further, the “diameter of the inhibition zone (DIZ)” value in assay [8] and in [9] was “inactive” throughout.
With `N#Cc1c(-c2ccc(Br)cc2)[nH]c(=S)n2cnnc12`, the MIC in [1] (ATCC 12600, 24 h) amounted to 16 µg/mL (≈ 48.2 µM); in assay [2] (ATCC 11495, 24 h), 16 µg/mL (≈ 48.2 µM); in assay [4], 16 µg/mL (≈ 48.2 µM); in assay [5] it was 16 µg/mL (≈ 48.2 µM); in assay [6] (ATCC 26555, 24 h) it was 16 µg/mL (≈ 48.2 µM). Further, the “diameter of the inhibition zone (DIZ)” value in assay [3] was 12 mm; in assay [7], 17 mm; in assay [8], 16 mm; in assay [9], 17 mm; in [10], 21 mm.
As to `COc1cc(-c2[nH]c(=S)n3ncnc3c2C#N)cc(OC)c1OC`, the minimum inhibitory concentration (MIC) is 128 µg/mL (≈ 373 µM) in assay [1] (ATCC 12600, 24 h); 256 µg/mL (≈ 746 µM) in assay [2] (ATCC 11495, 24 h); 128 µg/mL (≈ 373 µM) in assay [4]; 128 µg/mL (≈ 373 µM) in [5]; 128 µg/mL (≈ 373 µM) in assay [6] (ATCC 26555, 24 h). Also, the “diameter of the inhibition zone (DIZ)” value was 6 mm in assay [3]; 5 mm in assay [7]; 8 mm in [8]; 7 mm in assay [9]; 7 mm in assay [10].
In the case of `COc1cc(-c2[nH]c(=S)n3c(=S)[nH]nc3c2C#N)cc(OC)c1OC`, the MIC result in [1] and in [2] was “inactive” in each case. For the same compound, the “diameter of the inhibition zone (DIZ)” value in [3] was determined as 10 mm; in assay [7], 11 mm; in assay [8] it was 12 mm. Besides, the MIC was 64 µg/mL (≈ 170 µM) in assay [4]; 64 µg/mL (≈ 170 µM) in assay [5]; 32 µg/mL (≈ 85.2 µM) in assay [6] (ATCC 26555, 24 h). The “diameter of the inhibition zone (DIZ)” value in assay [9] and in assay [10] was “inactive” each time.
Turning to `N#Cc1c(-c2ccc(F)cc2)[nH]c(=S)n2cnnc12`, the minimum inhibitory concentration (MIC) was 16 µg/mL (≈ 59 µM) in assay [1] (ATCC 12600, 24 h); 16 µg/mL (≈ 59 µM) in assay [2] (ATCC 11495, 24 h); 16 µg/mL (≈ 59 µM) in assay [4]; 16 µg/mL (≈ 59 µM) in assay [5]; 16 µg/mL (≈ 59 µM) in assay [6] (ATCC 26555, 24 h). Moreover, the “diameter of the inhibition zone (DIZ)” value in assay [3] was 14 mm; in assay [7] it was 19 mm; in [8] it was 18 mm; in assay [9] it was 19 mm; in [10] it was 22 mm.
Consider `Cc1nc2c(C#N)c(-c3ccc(F)cc3)[nH]c(=S)n2n1`, for which the MIC worked out at 128 µg/mL (≈ 449 µM) in assay [1] (ATCC 12600, 24 h); 256 µg/mL (≈ 897 µM) in assay [2] (ATCC 11495, 24 h); 128 µg/mL (≈ 449 µM) in assay [4]; 128 µg/mL (≈ 449 µM) in assay [5]; 128 µg/mL (≈ 449 µM) in assay [6] (ATCC 26555, 24 h). Moreover, the “diameter of the inhibition zone (DIZ)” value in assay [3] was 7 mm; in assay [7] it was 5 mm; in [8], 8 mm; in assay [9], 7 mm; in assay [10], 7 mm.
As for `N#Cc1c(NN)nc(=S)[nH]c1-c1ccc(Br)cc1`, the MIC in assay [1] (ATCC 12600, 24 h) was determined as 64 µg/mL (≈ 199 µM); in [4] it was 64 µg/mL (≈ 199 µM); in assay [5] it was 64 µg/mL (≈ 199 µM). The MIC entry in [2] and in [6] was “inactive” each time. For the same compound, the “diameter of the inhibition zone (DIZ)” value in [3] came out at 11 mm; in assay [7] it was 11 mm; in [10], 13 mm. The “diameter of the inhibition zone (DIZ)” value in assay [8] and in assay [9] was “inactive” in each case.
With `N#Cc1c(-c2ccc(Br)cc2)[nH]c(=S)n2c(=S)[nH]nc12`, the MIC result in assay [1] and in assay [2] was “inactive” in each case. The “diameter of the inhibition zone (DIZ)” value in assay [3] was 11 mm; in [7], 10 mm; in [8] it was 12 mm. For the same compound, the minimum inhibitory concentration (MIC) in [4] came to 64 µg/mL (≈ 176 µM); in assay [5], 64 µg/mL (≈ 176 µM); in assay [6] (ATCC 26555, 24 h), 32 µg/mL (≈ 87.9 µM). Besides, the “diameter of the inhibition zone (DIZ)” value in assay [9] and in assay [10] was “inactive” throughout.
In the case of `COc1cc(-c2[nH]c(=S)nc(N/N=C/c3ccc(F)cc3)c2C#N)cc(OC)c1OC`, the minimum inhibitory concentration (MIC) in [1] (ATCC 12600, 24 h) was 32 µg/mL (≈ 72.8 µM); in assay [2] (ATCC 11495, 24 h), 32 µg/mL (≈ 72.8 µM); in [4], 32 µg/mL (≈ 72.8 µM); in assay [5], 32 µg/mL (≈ 72.8 µM); in assay [6] (ATCC 26555, 24 h), 32 µg/mL (≈ 72.8 µM). The “diameter of the inhibition zone (DIZ)” value in assay [3] was 12 mm; in assay [7], 17 mm; in assay [8], 16 mm; in assay [9], 15 mm; in assay [10] it was 19 mm.
For the compound `Cc1cc(C)n(-c2nc(=S)[nH]c(-c3ccc(Br)cc3)c2C#N)n1`, the MIC in [1] (ATCC 12600, 24 h) worked out at 32 µg/mL (≈ 82.8 µM); in assay [4], 32 µg/mL (≈ 82.8 µM); in assay [5], 32 µg/mL (≈ 82.8 µM). The MIC result in assay [2] and in assay [6] was “inactive” in each case. In addition, the “diameter of the inhibition zone (DIZ)” value in [3] stood at 11 mm; in assay [7], 12 mm; in assay [10], 12 mm. In addition, the “diameter of the inhibition zone (DIZ)” value in assay [8] and in assay [9] was “inactive” throughout.
`COc1ccc(/C=N/Nc2nc(=S)[nH]c(-c3cc(OC)c(OC)c(OC)c3)c2C#N)cc1`: the MIC was 32 µg/mL (≈ 70.9 µM) in assay [1] (ATCC 12600, 24 h); 32 µg/mL (≈ 70.9 µM) in assay [2] (ATCC 11495, 24 h); 32 µg/mL (≈ 70.9 µM) in [4]; 32 µg/mL (≈ 70.9 µM) in assay [5]; 32 µg/mL (≈ 70.9 µM) in [6] (ATCC 26555, 24 h). The “diameter of the inhibition zone (DIZ)” value in assay [3] turned out to be 12 mm; in assay [7], 15 mm; in assay [8], 15 mm; in assay [9] it was 15 mm; in assay [10], 17 mm.
As to `Cc1nc2c(C#N)c(-c3ccc(Br)cc3)[nH]c(=S)n2n1`, the MIC in [1] (ATCC 12600, 24 h) is 128 µg/mL (≈ 370 µM); in assay [2] (ATCC 11495, 24 h), 256 µg/mL (≈ 739 µM); in assay [4] it was 128 µg/mL (≈ 370 µM); in assay [5], 128 µg/mL (≈ 370 µM); in [6] (ATCC 26555, 24 h) it was 128 µg/mL (≈ 370 µM). In addition, the “diameter of the inhibition zone (DIZ)” value in assay [3] stood at 6 mm; in [7] it was 6 mm; in [8], 8 mm; in assay [9] it was 7 mm; in assay [10], 7 mm.
